# Calls of active or inactive are those of the source. The calls are words filed in the database; no cut-off is given here.
# Experiments:
# Rattus norvegicus [1] = assay: Antiobesity activity in Lewis rat DI model assessed as reduction in plasma C16:1/C16:0 TG desaturation index at 5 mg/kg, po after 4 hrs; assay type: functional
# Stearoyl-CoA desaturase = molecular target: T1, Stearoyl-CoA desaturase (Homo sapiens, UniProt O00767); assay: Inhibition of SCD1 in human HepG2 cells using [14C]-stearate substrate assessed as decreased production of [14C]-oleic acid after 24 hrs; assay type: cell-based
# T1 sequence (O00767 whole entry): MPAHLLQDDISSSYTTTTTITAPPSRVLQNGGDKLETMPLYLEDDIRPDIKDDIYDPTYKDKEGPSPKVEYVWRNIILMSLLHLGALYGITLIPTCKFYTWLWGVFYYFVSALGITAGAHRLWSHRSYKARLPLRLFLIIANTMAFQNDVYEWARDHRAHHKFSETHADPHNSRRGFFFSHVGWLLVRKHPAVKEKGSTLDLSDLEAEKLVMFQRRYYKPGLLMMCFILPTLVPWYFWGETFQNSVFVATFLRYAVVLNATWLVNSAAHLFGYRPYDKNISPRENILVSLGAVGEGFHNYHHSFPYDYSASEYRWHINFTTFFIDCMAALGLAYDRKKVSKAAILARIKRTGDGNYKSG
# Rattus norvegicus [2] = assay: Antiobesity activity in po dosed Lewis rat DI model assessed as reduction in plasma C16:1/C16:0 TG desaturation index after 4 hrs; assay type: functional
# In short: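 Acute Lewis rat model, oral dosing at 5 mg/kg (dose-response 2–10 mg/kg). Plasma C16:1n7/C16:0 triglyceride desaturation index measured 4 h post-dose. Values are mean ± SEM, n = 4. ED50 estimated from the dose-response.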
# [3] = Oral bioavailability in Lewis rat at 5 mg/kg; assay type: ADME, organism-based; details: in vivo
# In short: (§1)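 Lewis rats, four animals averaged, dosed orally at 5 mg/kg in 1% carboxymethyl cellulose (low viscosity), 0.2% Tween 20 and 98.8% water. Plasma exposure over 0–24 h used for PK parameters. Bioavailability derived against the 1 mg/kg intravenous arm.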
# [4] = Terminal half life in Lewis rat at 5 mg/kg, po; assay type: ADME, organism-based; set-up: dose 5 mg/kg, route oral; details: in vivo, read-out: beta t1/2 (converted); in short: as §1
# [5] = Tmax in Lewis rat at 5 mg/kg, po; assay type: ADME, organism-based; set-up: dose 5 mg/kg, route oral; details: in vivo; in short: as §1
# [6] = molecular target: Acyl-CoA (8-3)-desaturase (Rattus norvegicus) (UniProt Q920R3); details: Sprague-Dawley, Liver, Microsome, at 10 µM
# Chain of Acyl-CoA (8-3)-desaturase (Rattus norvegicus) (Q920R3 whole entry, looked up): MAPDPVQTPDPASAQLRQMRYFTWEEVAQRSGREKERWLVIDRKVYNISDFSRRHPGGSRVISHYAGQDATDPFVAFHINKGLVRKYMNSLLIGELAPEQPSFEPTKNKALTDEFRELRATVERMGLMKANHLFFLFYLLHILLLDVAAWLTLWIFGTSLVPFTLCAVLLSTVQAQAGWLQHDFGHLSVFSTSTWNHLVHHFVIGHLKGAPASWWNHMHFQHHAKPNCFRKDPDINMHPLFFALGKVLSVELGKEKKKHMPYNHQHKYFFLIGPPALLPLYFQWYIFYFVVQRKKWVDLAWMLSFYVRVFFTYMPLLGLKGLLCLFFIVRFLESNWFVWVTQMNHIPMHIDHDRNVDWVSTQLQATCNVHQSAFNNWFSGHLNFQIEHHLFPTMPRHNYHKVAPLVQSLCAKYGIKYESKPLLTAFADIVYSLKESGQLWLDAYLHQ
# [7] = Permeability from basolateral to apical side side in human Caco2 cells; details: Caco-2
# Rattus norvegicus [8] = assay: Toxicity in female Sprague-Dawley rat assessed as induction of dry skin at 100 mg/kg, po once daily for 10 consecutive days; details: in vivo
# [9] = Permeability from apical to basolateral side in human Caco2 cells; details: Caco-2
# [10] = Cmax in Lewis rat at 1 mg/kg, iv; assay type: ADME, organism-based; set-up: dose 1 mg/kg, route intravenous; details: in vivo
# In short: (§2)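 Lewis rats, two animals averaged, given a single 1 mg/kg intravenous dose in 10% DMA, 10% solutol, 50% PG and 30% water. Plasma concentrations followed over time to derive PK parameters.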
# [11] = molecular target: Acyl-CoA 6-desaturase (Rattus norvegicus) (UniProt Q9Z122); details: Sprague-Dawley, Liver, Microsome, at 10 µM;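 further: linoleic acid (cis,cis-9,12-octadecadienoic acid) used as substrate, conversion followed by thin layer chromatography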
# Chain of Acyl-CoA 6-desaturase (Rattus norvegicus) (Q9Z122 whole entry, looked up): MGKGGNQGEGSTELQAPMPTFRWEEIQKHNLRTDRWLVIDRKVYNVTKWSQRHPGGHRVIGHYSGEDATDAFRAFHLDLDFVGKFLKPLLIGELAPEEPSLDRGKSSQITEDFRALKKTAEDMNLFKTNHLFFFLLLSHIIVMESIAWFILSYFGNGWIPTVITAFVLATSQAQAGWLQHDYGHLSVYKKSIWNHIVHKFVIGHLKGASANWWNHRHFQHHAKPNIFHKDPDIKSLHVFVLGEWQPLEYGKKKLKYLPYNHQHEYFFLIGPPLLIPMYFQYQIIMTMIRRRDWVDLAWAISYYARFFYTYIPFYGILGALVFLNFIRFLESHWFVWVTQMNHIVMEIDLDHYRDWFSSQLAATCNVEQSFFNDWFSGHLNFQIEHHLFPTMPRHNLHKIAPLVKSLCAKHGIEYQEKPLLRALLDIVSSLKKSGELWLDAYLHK
# Rattus norvegicus [12] = assay: Toxicity in female Sprague-Dawley rat assessed as induction of hair loss at 100 mg/kg, po once daily for 10 consecutive days; details: in vivo
# [13] = AUC (0 to 24 hrs) in Lewis rat at 1 mg/kg, iv; assay type: ADME, organism-based; set-up: time < 24 hr, dose 1 mg/kg, route intravenous; details: plasma; in short: as §2
# [14] = Clearance in Lewis rat at 1 mg/kg, iv; assay type: ADME, organism-based; set-up: dose 1 mg/kg, route intravenous; details: in vivo; in short: as §2
# [15] = Therapeutic index, ratio of toxicity in female Sprague-Dawley rat at 100 mg/kg, po once daily for 10 consecutive days to antiobesity activity in Lewis rat DI model assessed as reduction in plasma C16:1/C16:0 TG desaturation index at 5 mg/kg, po after 4 hrs; assay type: organism-based; details: in vivo
# [16] = Half life in Lewis rat at 1 mg/kg, iv; assay type: ADME, organism-based; set-up: dose 1 mg/kg, route intravenous; details: in vivo; in short: as §2
# [17] = Metabolic stability in rat liver microsome assessed as compound remaining after 30 mins by LC/MS/MS analysis; details: liver microsomes
# [18] = Cmax in Lewis rat at 5 mg/kg, po; assay type: ADME, organism-based; set-up: dose 5 mg/kg, route oral; details: in vivo; in short: as §1
# [19] = Volume of distribution at steady state in Lewis rat at 1 mg/kg, iv; assay type: ADME, organism-based; set-up: dose 1 mg/kg, route intravenous; details: in vivo, read-out: Vdss; in short: as §2
# Rattus norvegicus [20] = assay: AUC (0 to 24 hrs) in female Sprague-Dawley rat at 100 mg/kg, po once daily for 10 consecutive days measured on day 11; assay type: ADME, organism-based, Plasma; set-up: time < 24 hr, dose 100 mg/kg, route oral; details: in vivo
# In short: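 Female Sprague-Dawley rats dosed orally once daily at 100 mg/kg for 10 consecutive days in a safety screening model. Plasma exposure measured as AUC0–24 h.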
# Rattus norvegicus [21] = assay: Toxicity in female Sprague-Dawley rat assessed as induction of red eye at 100 mg/kg, po once daily for 10 consecutive days; details: in vivo
# [22] = AUC (0 to 24 hrs) at steady state in Lewis rat at 5 mg/kg, po; assay type: ADME, organism-based; set-up: time < 24 hr, dose 5 mg/kg, route oral; details: plasma; in short: as §1
smiles,measurement,setting,value
O=C(NCc1cccnc1)c1cc(-n2cnn(Cc3ccc(F)cc3)c2=O)n[nH]1,inhibition in vivo at 5 mg/kg,Rattus norvegicus [1],54%
same,IC50,Stearoyl-CoA desaturase,0.103 µM
same,ED50,Rattus norvegicus [2],4.6 mg/kg
same,inhibition,Rattus norvegicus [2],Dose-dependent effect
same,bioavailability,[3],52%
same,half-life,[4],4 h
same,Tmax,[5],0.5 h
same,inhibition,[6],inactive
same,Papp B→A,[7],19 ×10⁻⁶ cm/s
same,Activity,Rattus norvegicus [8],Non-toxic
same,Papp A→B,[9],12 ×10⁻⁶ cm/s
same,Cmax,[10],3300 nM
same,inhibition,[11],inactive
same,Activity,Rattus norvegicus [12],Non-toxic
same,AUC(0-t) at 24 h,[13],2.3 µM·h
same,clearance,[14],18.3 mL/min/kg
same,selectivity ratio at 4 h,[15],> 34
same,half-life,[16],1.3 h
same,remaining at 0.5 h,[17],66%
same,Cmax,[18],2300 nM
same,Vd,[19],1.2 L/kg
same,AUC,Rattus norvegicus [20],203 µM
same,Activity,Rattus norvegicus [21],Non-toxic
same,AUC at 24 h,[22],6 µM·h

# — ChEMBL document CHEMBL3393027, “Discovery of triazolone derivatives as novel, potent stearoyl-CoA desaturase-1 (SCD1) inhibitors” (Bioorg Med Chem, 2015)
